The source of these data is ChEMBL document CHEMBL3585276, “Topoisomerase I and II inhibitory activity, cytotoxicity, and structure-activity relationship study of dihydroxylated 2,6-diphenyl-4-aryl pyridines” (Bioorg Med Chem, 2015).

Assay [1] concerns the target DNA topoisomerase 2-alpha (Homo sapiens) (UniProt P11388). Put plainly: Inhibition of recombinant human DNA topoisomerase-2alpha using supercoiled pBR322 plasmid DNA as substrate at 20 uM after 30 mins by agarose gel electrophoresis relative to control. The procedure, abridged: (§1)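 200 ng supercoiled pBR322 with 1 unit human topo II, incubated 30 min at 30 °C with or without compound in 10 mM Tris–HCl pH 7.9, 50 mM NaCl, 5 mM MgCl2, 1 mM EDTA, 1 mM ATP and 15 µg/mL BSA. Reaction was stopped with 7 mM EDTA and run on 1% agarose in TAE at 25 V. Gel was stained with ethidium bromide, visualized under UV, and supercoiled DNA quantitated densitometrically.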

Assay [2] concerns HCT-15. Put plainly: Cytotoxicity against human HCT15 cells measured on day 4 by CCK8 assay. Format: functional, cell-based. The following applies: HCT-15, 96 h. The procedure, abridged: (§2)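 Cells seeded at […], grown overnight in medium with 10% FBS at 37 °C under 5% CO2. On day 2 they were serum-starved 4 h, then exposed to graded compound concentrations. On day 4 CCK-8 was added for a further 4 h and absorbance read at 450 nm. IC50 came from a four-parameter logistic fit, mean ± SD of three experiments in triplicate.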

In assay [3] the test system is T47D. Put plainly: Cytotoxicity against human T47D cells measured on day 4 by CCK8 assay. Format: functional, cell-based. Conditions: 96 h. The essentials:
as §2
(Formazan colour is commonly taken as a measure of viable cells.)

Assay [4] concerns the target DNA topoisomerase 2-alpha (Homo sapiens) (UniProt P11388). Put plainly: Inhibition of recombinant human DNA topoisomerase-2alpha using supercoiled pBR322 plasmid DNA as substrate at 100 uM after 30 mins by agarose gel electrophoresis relative to control. The procedure, abridged: as §1
The target of assay [5] is T1, DNA topoisomerase 1 (Homo sapiens) (UniProt P11387).
T1 sequence (whole entry): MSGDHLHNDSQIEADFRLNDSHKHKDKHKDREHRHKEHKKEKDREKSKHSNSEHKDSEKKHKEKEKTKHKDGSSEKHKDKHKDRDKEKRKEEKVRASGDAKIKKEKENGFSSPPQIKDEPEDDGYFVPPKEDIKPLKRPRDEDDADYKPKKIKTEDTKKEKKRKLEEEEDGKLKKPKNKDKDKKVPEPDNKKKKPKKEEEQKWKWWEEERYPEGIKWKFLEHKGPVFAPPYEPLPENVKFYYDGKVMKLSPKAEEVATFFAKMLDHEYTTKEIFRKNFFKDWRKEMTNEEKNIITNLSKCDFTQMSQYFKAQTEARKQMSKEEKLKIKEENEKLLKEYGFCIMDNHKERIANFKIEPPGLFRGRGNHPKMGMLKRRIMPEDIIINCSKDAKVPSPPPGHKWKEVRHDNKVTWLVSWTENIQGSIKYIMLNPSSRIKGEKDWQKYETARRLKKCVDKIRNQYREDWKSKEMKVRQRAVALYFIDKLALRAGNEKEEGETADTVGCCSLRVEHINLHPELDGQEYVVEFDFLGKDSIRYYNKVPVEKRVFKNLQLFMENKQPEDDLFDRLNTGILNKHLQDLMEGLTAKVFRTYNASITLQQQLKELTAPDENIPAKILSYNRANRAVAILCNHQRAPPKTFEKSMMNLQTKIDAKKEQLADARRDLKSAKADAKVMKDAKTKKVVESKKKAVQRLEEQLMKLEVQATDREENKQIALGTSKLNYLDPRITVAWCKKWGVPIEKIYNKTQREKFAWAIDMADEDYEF
Put plainly: Inhibition of recombinant human DNA topoisomerase-1 assessed as relaxation of supercoiled DNA pBR322 at 100 uM after 30 mins by agarose gel electrophoresis relative to control. The procedure, abridged: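 Relaxation assay with 100 ng pBR322 plasmid DNA and 1 unit recombinant human topo I. Buffer was 10 mM Tris–HCl pH 7.9, 150 mM NaCl, 0.1% BSA, 1 mM spermidine and 5% glycerol, incubated 37 °C for 30 min with or without compound. Products were run on a 1% agarose gel in TAE at 15 V for 7 h and stained with ethidium bromide (0.5 µg/mL) for 30 min.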

Assay [6] deals with HeLa. Put plainly: Cytotoxicity against human HeLa cells measured on day 4 by CCK8 assay. The following applies: 96 h. Format: functional, cell-based. The procedure, abridged: as §2
For assay [7], the system named is DU-145. Put plainly: Cytotoxicity against human DU145 cells measured on day 4 by CCK8 assay. The following applies: DU-145, 96 h. Format: functional, cell-based. The essentials: as §2

Sequence of DNA topoisomerase 2-alpha (Homo sapiens) (P11388 whole entry): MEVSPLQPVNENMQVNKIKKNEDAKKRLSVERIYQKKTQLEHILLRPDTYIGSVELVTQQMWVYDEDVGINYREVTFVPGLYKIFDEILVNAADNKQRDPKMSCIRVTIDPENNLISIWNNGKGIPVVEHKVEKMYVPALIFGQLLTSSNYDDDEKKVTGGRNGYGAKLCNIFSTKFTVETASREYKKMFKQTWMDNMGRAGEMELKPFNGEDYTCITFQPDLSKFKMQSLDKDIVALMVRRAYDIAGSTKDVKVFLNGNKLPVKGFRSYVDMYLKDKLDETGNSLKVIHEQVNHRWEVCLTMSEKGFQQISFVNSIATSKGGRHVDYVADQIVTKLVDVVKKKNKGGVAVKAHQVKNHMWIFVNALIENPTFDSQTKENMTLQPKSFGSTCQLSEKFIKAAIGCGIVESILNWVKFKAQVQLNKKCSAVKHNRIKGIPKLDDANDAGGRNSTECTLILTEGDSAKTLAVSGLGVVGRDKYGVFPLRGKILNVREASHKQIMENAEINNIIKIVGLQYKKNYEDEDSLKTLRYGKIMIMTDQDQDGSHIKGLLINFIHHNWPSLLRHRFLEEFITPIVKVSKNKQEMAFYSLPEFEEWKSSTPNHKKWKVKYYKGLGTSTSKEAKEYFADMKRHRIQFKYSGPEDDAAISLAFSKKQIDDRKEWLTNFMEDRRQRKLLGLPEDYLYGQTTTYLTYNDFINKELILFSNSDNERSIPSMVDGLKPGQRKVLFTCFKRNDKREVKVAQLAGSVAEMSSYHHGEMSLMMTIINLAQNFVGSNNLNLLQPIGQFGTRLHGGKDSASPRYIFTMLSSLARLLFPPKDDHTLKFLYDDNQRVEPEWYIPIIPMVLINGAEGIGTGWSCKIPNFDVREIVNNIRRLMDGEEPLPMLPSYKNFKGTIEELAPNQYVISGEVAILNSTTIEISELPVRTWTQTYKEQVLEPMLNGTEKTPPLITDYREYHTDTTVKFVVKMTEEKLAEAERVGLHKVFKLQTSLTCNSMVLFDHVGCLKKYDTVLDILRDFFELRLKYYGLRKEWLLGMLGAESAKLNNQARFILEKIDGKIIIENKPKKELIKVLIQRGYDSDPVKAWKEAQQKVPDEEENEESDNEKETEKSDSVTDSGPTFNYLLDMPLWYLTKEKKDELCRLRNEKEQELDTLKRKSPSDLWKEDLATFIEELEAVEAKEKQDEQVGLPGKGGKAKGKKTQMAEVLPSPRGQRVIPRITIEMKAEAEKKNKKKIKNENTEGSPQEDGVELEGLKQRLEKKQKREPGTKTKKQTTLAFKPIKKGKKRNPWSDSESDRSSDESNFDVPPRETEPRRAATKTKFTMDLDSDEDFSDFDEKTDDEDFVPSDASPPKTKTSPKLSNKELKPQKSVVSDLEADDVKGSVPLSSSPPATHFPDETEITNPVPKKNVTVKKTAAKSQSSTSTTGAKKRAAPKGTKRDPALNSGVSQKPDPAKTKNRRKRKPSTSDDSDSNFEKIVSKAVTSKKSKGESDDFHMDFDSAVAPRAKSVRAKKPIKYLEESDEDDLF

Usually inhibition stands for the change of the read-out against control, counted positive when it falls. In general, IC50 refers to the midpoint of a concentration-inhibition curve. High values mean weaker potency in that assay, low ones greater potency in that assay. Turning to `Oc1ccc(-c2cc(-c3ccsc3)cc(-c3ccccc3O)n2)cc1`, the inhibition in assay [1] is 9.7%; in assay [4], 80.6%; in assay [5], 13.8%. Moreover, the IC50 in assay [2], in assay [3], in assay [6] and in assay [7] was above 50 µM each time.

Turning to `Oc1ccc(-c2cc(-c3ccccn3)cc(-c3ccccc3O)n2)cc1`, the half-maximal inhibitory concentration (IC50) in assay [2] was above 50 µM; in assay [3], above 50 µM; in assay [6] it was above 50 µM; in assay [7], 25.4 µM. Further, the figures for the inhibition in assay [4] and in assay [5] were 7.8% and 0.2%, respectively.

In the case of `CC[C@@]1(O)C(=O)OCc2c1cc1n(c2=O)Cc2cc3ccccc3nc2-1` [CAMPTOTHECIN], the IC50 in assay [2] was determined as 2.82 µM; in assay [3], 1.84 µM; in assay [6] it was 0.18 µM; in assay [7], 0.02 µM.

As for `Oc1cccc(-c2cc(-c3ccsc3)cc(-c3ccccc3O)n2)c1`, the figures for the inhibition in assay [1], in assay [4] and in assay [5] were 11%, 78.2% and 10.2%, respectively. Also, the IC50 in assay [2], in assay [3], in assay [6] and in assay [7] was above 50 µM each time.

Turning to `Oc1ccc(-c2cc(-c3ccsc3)cc(-c3cccc(O)c3)n2)cc1`, the values for the inhibition in assay [1], in assay [4] and in assay [5] were 44.7%, 91.5% and 17.1%, respectively. Also, the IC50 was determined as 1.18 µM in assay [2], 0.76 µM in assay [3], 2.58 µM in assay [6] and 2.23 µM in assay [7].

Take `Oc1ccc(-c2cc(-c3ccccn3)cc(-c3ccc(O)cc3)n2)cc1`: the IC50 in assay [2] is above 50 µM; in assay [3], 1.04 µM; in assay [6] it was above 50 µM; in assay [7], above 50 µM. For the same compound, the inhibition in assay [4] came out at 27.4%; in assay [5] it was 1.4%.

Regarding `COc1cc([C@@H]2c3cc4c(cc3[C@@H](O[C@@H]3O[C@@H]5CO[C@@H](C)O[C@H]5[C@H](O)[C@H]3O)[C@H]3COC(=O)[C@H]23)OCO4)cc(OC)c1O` [ETOPOSIDE], the IC50 amounted to 18.9 µM in assay [2], 13.7 µM in assay [3], 7.32 µM in assay [6] and 2.09 µM in assay [7].

As for `Oc1ccccc1-c1cc(-c2ccccn2)cc(-c2ccccc2O)n1`, the inhibition in assay [1] was 4.3%; in assay [4], 65.5%; in assay [5] it was 0.8%. Further, the IC50 in assay [2], in assay [3], in assay [6] and in assay [7] was above 50 µM each time.

As for `Oc1ccc(-c2cc(-c3ccccn3)cc(-c3cccc(O)c3)n2)cc1`, the IC50 in assay [2] is above 50 µM; in assay [3] it was 0.98 µM; in assay [6], 1.93 µM; in assay [7] it was 1.98 µM. For the same compound, the inhibition in assay [4] is 11.9%; in assay [5], 2.4%.

As for `Oc1ccccc1-c1cc(-c2ccoc2)cc(-c2ccccc2O)n1`, the IC50 in assay [2], in assay [3], in assay [6] and in assay [7] was above 50 µM each time. The inhibition in assay [4] came out at 12.2%; in assay [5], 1%.

Take `Oc1cccc(-c2cc(-c3ccccn3)cc(-c3cccc(O)c3)n2)c1`: the inhibition in assay [1] turned out to be 4.3%; in assay [4], 52.2%; in assay [5], 8.3%. Further, the IC50 in assay [2] was 3.51 µM; in assay [3] it was 1.41 µM; in assay [6], 6.5 µM; in assay [7], 3.61 µM.

Consider `Oc1cccc(-c2cc(-c3ccoc3)cc(-c3ccccc3O)n2)c1`, for which the inhibition in assay [1] worked out at 7%; in assay [4] it was 62.1%; in assay [5] it was 29.5%. Moreover, the half-maximal inhibitory concentration (IC50) is above 50 µM in assay [2], above 50 µM in assay [3], above 50 µM in assay [6] and 2.79 µM in assay [7].

`COc1cccc2c1C(=O)c1c(O)c3c(c(O)c1C2=O)C[C@@](O)(C(=O)CO)C[C@@H]3O[C@H]1C[C@H](N)[C@H](O)[C@H](C)O1` [DOXORUBICIN]: the IC50 came out at 1.23 µM in assay [2], 1.34 µM in assay [3] and 0.88 µM in assay [6].
